The conditions of data set [1]: read-out: DPPH radical scavenging EC50, cited from earlier work.
The test system of the next data set is SH-SY5Y cells. The experiment in a line: Concentration screening for nontoxic concentration. Format: cell-based, human. The conditions noted are these: 24 h, MTT. In a few lines:
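SH-SY5Y human neuroblastoma cells grown in DMEM with 10% heat-inactivated FCS, penicillin and streptomycin at 37 °C in 5% CO2. Plated at 0.12 × 10^6 cells/ml. Test compound from 25 mM DMSO stock, screened at 5 to 30 μM. MTT (0.5 mg/ml) for 3 h at 37 °C; formazan dissolved in 0.04 M HCl/isopropanol and read at 570 nm. Expressed as % of untreated cells.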

Data set [2] is described as follows: Antioxidant activity, DPPH radical scavenging. The conditions noted are these: read-out: DPPH radical scavenging EC50. The method in brief: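 DPPH at 0.002% in methanol mixed with the test compound in methanol at five concentrations. Incubated 30 min at RT, protected from light. Absorbance read at 517 nm against a methanol blank. %AA = 100×(A_DPPH − A_sol)/A_DPPH. Run in duplicate. EC50 taken from a plot of antioxidant activity against compound concentration.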
(In general: The DPPH test is a chemical assay of radical scavenging.)

The target of data set [3] is T1, Aβ1–42 (Homo sapiens, UniProt P05067). The conditions noted are these: cited from earlier work.
For data set [4] the following is noted: physiological pH, CL/CM=10, CM=1 μM; cited from earlier work.
Data set [5] deals with T1, Aβ1–42. Nature of the data set: Inhibition of Cu. Format: biochemical. The conditions noted are these: read-out: Inhibition of Aβ aggregation in the presence of copper(II). The method in brief:
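Aβ1–42 pretreated with HFIP, held as stock in CH3CN/Na2CO3/NaOH, then diluted to 40 μM in 0.215 M phosphate, pH 8.0. Incubated 24 h at 37 °C with or without test compound (80 μM), with CuCl2 (40 μM) for the Cu(II) condition. ThT (5 μM, glycine–NaOH pH 8.5) fluorescence read at 446/485 nm, corrected for peptide-free blanks. % inhibition taken versus no compound; mean ± SEM of duplicates from two experiments.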

For data set [6], the target named is T1, Aβ1–42. The experiment in a line: TEM imaging of Aβ1–42 aggregation. In a few lines:
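Aβ1–42 film dissolved by sonication in CH3CN/NaCl/NH4OH and diluted in 50 mM HEPES, pH 6.6. Mixed with test compound, with or without CuCl2, and incubated 24 h at 37 °C with gentle shaking. Sample applied to formvar/carbon Cu grids for 2 min at RT, washed with water and stained with 1% uranyl acetate for 1 min. Imaged at 200 kV, 10000–20000×.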

Molecules are shown by their SMILES. Where two headings read alike, the source gives them in different places. Some results are limits rather than exact numbers.

Usually EC50 stands for the midpoint of the concentration-response curve. By inhibition is commonly meant how much of the control response was suppressed.

T1 sequence (P05067 672-713): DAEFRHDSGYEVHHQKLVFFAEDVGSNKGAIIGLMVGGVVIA

For `Nc1c2c(nc3ccccc13)CCCC2` [Tacrine, tacrine], in data set [1], the EC50 was greater than 1000 µM.
Take `COc1cccc2cc(C(=O)NCCN3CCN(Cc4ccccc4)CC3)oc12` [Compound 7, N-(2-(4-benzylpiperazin-1-yl)ethyl)-7-methoxybenzofuran-2-carboxamide]: in the data set with SH-SY5Y cells, the Highest nontoxic concentration was found to be 30 µM.
In the case of `O=C(NCCN1CCN(Cc2ccccc2)CC1)c1cc2ccccc2o1` [Compound 5, N-(2-(4-benzylpiperazin-1-yl)ethyl)benzofuran-2-carboxamide], in the data set on SH-SY5Y cells, the Highest nontoxic concentration came out at 30 µM.
Regarding `Cc1c(C)c2c(c(C)c1O)CCC(C)(C(=O)O)O2` (stereo not drawn) [Trolox], the EC50 in data set [1] (same experimental method) was 15 µM.
As for `O=C(NCC1CCN(Cc2ccccc2)CC1)c1cc2ccccc2o1` [Compound 4, N-((1-benzylpiperidin-4-yl)methyl)benzofuran-2-carboxamide], in the data set with SH-SY5Y cells, the Highest nontoxic concentration was 30 µM.
Consider `O=C(NCCN1CCN(Cc2ccccc2)CC1)c1ccc2[nH]c(-c3ccccc3O)nc2c1` [Compound 2, N-(2-(4-benzylpiperazin-1-yl)ethyl)-2-(2-hydroxyphenyl)-1H-benzo[d]imidazole-5-carboxamide], for which the EC50 in data set [2] came to 594 ± 4 µM. For the same compound, the “Aβ aggregates seen by TEM” value at Aβ1–42 [3] (absence of copper) is listed as “a reduction of Aβ aggregates was also observed”; on Aβ1–42 [3] (presence of copper) it was “reduction of Aβ aggregates”. The compound also had a Highest nontoxic concentration in the data set on SH-SY5Y cells of 5 µM. Also, the pCu in data set [4] was 11.4.
Consider `COc1cccc2cc(C(=O)NCC3CCN(Cc4ccccc4)CC3)oc12` [Compound 6, N-((1-benzylpiperidin-4-yl)methyl)-7-methoxy-benzofuran-2-carboxamide], for which the Highest nontoxic concentration in the data set on SH-SY5Y cells was found to be 20 µM.
Consider `O=C(NCCN1CCN(Cc2ccccc2)CC1)c1cc2cccc(O)c2o1` [Compound 3, N-(2-(4-benzylpiperazin-1-yl)ethyl)-7-hydroxybenzofuran-2-carboxamide], for which the inhibition on Aβ1–42 [5] turned out to be 35.5%.
Regarding `O=C(NCC1CCN(Cc2ccccc2)CC1)c1ccc2[nH]c(-c3ccccc3O)nc2c1` [Compound 1, N-((1-benzylpiperidin-4-yl)methyl)-2-(2-hydroxyphenyl)-1H-benzo[d]imidazole-5-carboxamide], the “Aβ aggregates seen by TEM” value on Aβ1–42 [6] (absence of copper) is “quite sparse”; at Aβ1–42 [6] (presence of copper), “reduction of Aβ aggregates”. The Highest nontoxic concentration in the data set with SH-SY5Y cells came out at 2.5 µM.

The values are drawn from paper PMC6127844 (Journal of Enzyme Inhibition and Medicinal Chemistry, 2018).
